ChEMBL document CHEMBL4842338, “System-oriented optimization of multi-target 2,6-diaminopurine derivatives: Easily accessible broad-spectrum antivirals active against flaviviruses, influenza virus and SARS-CoV-2” (Eur J Med Chem, 2021)
Calls of active or inactive are those of the source. No cut-off for these calls is given here.

What was measured:
[1] = Selectivity index, ratio of CC50 for human A549 cells to IC50 for Influenza A Puerto Rico/8/34/H1N1 infected in human A549 cells; type: toxicity, cell-based; settings: read-out: Selectivity Index
Outline: (§1)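 MDCK or A549 cells (2.5 × 10⁵/well) infected with A/Puerto Rico/8/34 H1N1 for 1 h at 37 °C, then washed. Compound (0.5–20 μM) added in 2% FBS medium for 24 h, with DMSO final ≤0.2%. Virus in supernatants read by hemagglutination. CC₅₀ by MTT (2 × 10⁴ cells/well, same concentrations, 24 h, absorbance 570 nm). SI = CC₅₀/IC₅₀.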

Influenza A virus [2] = assay: Antiviral activity against Influenza A Puerto Rico/8/34/H1N1 infected in human A549 cells assessed as inhibition of viral replication after 24 hrs by hemagglutination assay; type: functional, organism-based; settings: A/Puerto Rico/8/1934(H1N1), A549, 24 h
A549 = assay: Cytotoxicity against human A549 cells assessed as reduction in cell viability measured after 24 hrs by MTT assay; type: cell-based; settings: a549, 24 h
Huh-7 = assay: Cytotoxicity against human Huh-7 cells assessed as reduction in cell viability by Celltiter-Glo luminescent cell viability assay; type: cell-based; settings: huh-7
Outline: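 Compound-exposed cells assessed by CellTiter-Glo luminescence versus DMSO control; CC50 from dose-response.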

dengue virus type 2 = assay: Antiviral activity against Dengue virus serotype 2 New Guinea C infected in pre-seeded Huh-7 cells assessed as inhibition of viral replication incubated for 72 hrs by immunodetection based secondary yield reduction assay; type: functional, organism-based; settings: Dengue virus, New Guinea C, Huh-7, 72 h; read-out: IC50
[3] = Selectivity index, ratio of CC50 for human Huh-7 cells to IC50 for Dengue virus serotype 2 New Guinea C infected in pre-seeded Huh-7 cells assessed as inhibition of viral replication incubated for 72 hrs by immunodetection based secondary yield reduction assay; type: toxicity, cell-based; settings: read-out: Selectivity Index
Zika virus = assay: Antiviral activity against Zika virus H/PF/2013 infected in pre-seeded Huh-7 cells assessed as inhibition of viral replication incubated for 72 hrs by immunodetection based secondary yield reduction assay; type: functional, organism-based; settings: H/PF/2013, Huh-7, 72 h
[4] = Selectivity index, ratio of CC50 for human Huh-7 cells to IC50 for Zika virus H/PF/2013 infected in pre-seeded Huh-7 cells assessed as inhibition of viral replication incubated for 72 hrs by immunodetection based secondary yield reduction assay; type: toxicity, cell-based; settings: read-out: Selectivity Index
West Nile virus = assay: Antiviral activity against West Nile virus lineage 1 (Italy/2009) infected in pre-seeded Huh-7 cells assessed as inhibition of viral replication incubated for 48 hrs by immunodetection based direct yield reduction assay; type: functional, organism-based; settings: West Nile virus, lineage 1 (Italy/2009), Huh-7, 48 h; read-out: IC50
[5] = Selectivity index, ratio of CC50 for human Huh-7 cells to IC50 for West Nile virus lineage 1 (Italy/2009) infected in pre-seeded Huh-7 cells assessed as inhibition of viral replication incubated for 48 hrs by immunodetection based direct yield reduction assay; type: toxicity, cell-based; settings: read-out: Selectivity Index
Outline: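 Direct yield reduction in Huh7 cells (7000/well), infected with 50 TCID₅₀ of DENV or ZIKV, or 25 TCID₅₀ of WNV. Adsorption 1 h at 37 °C, then virus removed and serial compound dilutions added. Incubated 72 h (DENV, ZIKV) or 48 h (WNV). Viral antigen immunodetected on the monolayer. IC₅₀ by non-linear regression, mean of three experiments. SI = CC₅₀ (Huh7, CellTiter-Glo luminescence)/IC₅₀.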

[6] = Antioxidant activity assessed as inhibition of ABTS radical scavenging activity at 10 uM to 1 mM measured after 10 mins; type: functional
Outline: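 ABTS radical solution diluted in ethanol (1:100) to A734 0.70; 3.0 mL mixed with 30 μL sample in DMSO at 10 μM–1 mM; A734 read after exactly 10 min; ascorbic acid reference; % scavenging = (A0−As)/A0×100.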

MDCK = assay: Cytotoxicity against MDCK cells assessed as reduction in cell viability measured after 24 hrs by MTT assay; type: cell-based, Canis lupus familiaris; settings: dog, mdck, 24 h
Influenza A virus [7] = assay: Antiviral activity against Influenza A Puerto Rico/8/34/H1N1 infected in MDCK cells assessed as inhibition of viral replication measured in supernatants of infected cells after 24 hrs by hemagglutination assay; type: functional, organism-based; settings: A/Puerto Rico/8/1934(H1N1)
[8] = Selectivity index, ratio of CC50 for MDCK cells to IC50 for Influenza A Puerto Rico/8/34/H1N1 infected in MDCK cells; type: toxicity, cell-based; settings: dog, read-out: Selectivity Index; outline: as §1
[9] = Inhibition of Dengue virus 2 […] RNA dependent RNA polymerase incubated for 10 mins by picogreen staining based fluorescent analysis (Rvb= 0.27+/-0.03 uM); parameters: species or system dengue virus type 2
[10] = Inhibition of full length Dengue virus 2 NS5 RNA dependent RNA polymerase incubated for 10 mins by picogreen staining based fluorescent analysis (Rvb= 0.32+/-0.05 uM); parameters: species or system dengue virus type 2
[11] = Inhibition of full length ZIKA virus NS5 RNA dependent RNA polymerase incubated for 10 mins by picogreen staining based fluorescent analysis (Rvb= 1+/-0.2 uM)
[12] = Inhibition of DENV NS5-MTase domain using GpppA2'OMe-RNA74 as a substrate incubated for 30 mins by filter binding assay; parameters: species or system dengue virus type 2
Outline: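 MTase (1 μM) incubated with increasing inhibitor in 40 mM Tris-HCl pH 7.5, 5 mM DTT, 10 μM AdoMet ([3H]-labelled), 0.5 μM GpppA2′OMe-RNA74 substrate, 30 °C for 30 min; stopped in ice-cold 100 μM AdoHcy; DEAE filter binding, scintillation counting.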

[13] = Inhibition of full length ZIKV NS5-MTase domain using 7MeGpppAC4 as a substrate incubated for 30 mins by filter binding assay; parameters: species or system Zika virus
[14] = biological target: Src (Proto-oncogene tyrosine-protein kinase Src) (Homo sapiens, UniProt P12931); assay: Inhibition of human recombinant N terminal His6 tagged full length Src assessed as residual activity at 5 uM using KVEKIGEGTYGVVYK as a substrate in the presence of NP-40 incubated for 10 mins by scintillation counting analysis relative to control; settings: probe KVEKIGEGTYGVVYK, read-out: Activity
Src (Proto-oncogene tyrosine-protein kinase Src), sequence (P12931 2-536 limits assumed): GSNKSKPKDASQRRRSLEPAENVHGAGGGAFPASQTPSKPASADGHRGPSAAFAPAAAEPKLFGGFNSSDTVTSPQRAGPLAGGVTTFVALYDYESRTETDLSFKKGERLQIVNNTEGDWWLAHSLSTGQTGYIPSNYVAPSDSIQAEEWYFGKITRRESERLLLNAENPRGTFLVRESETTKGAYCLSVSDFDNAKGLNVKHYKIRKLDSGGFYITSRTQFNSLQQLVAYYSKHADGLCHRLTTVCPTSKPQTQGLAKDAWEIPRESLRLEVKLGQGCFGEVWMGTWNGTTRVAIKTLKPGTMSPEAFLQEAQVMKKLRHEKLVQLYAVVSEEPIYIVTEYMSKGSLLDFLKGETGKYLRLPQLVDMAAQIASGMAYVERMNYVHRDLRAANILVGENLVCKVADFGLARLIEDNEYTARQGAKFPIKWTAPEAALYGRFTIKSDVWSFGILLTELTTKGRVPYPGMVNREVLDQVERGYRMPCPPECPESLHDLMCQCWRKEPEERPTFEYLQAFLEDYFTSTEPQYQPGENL
Outline: (§2)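 Compounds at fixed 5 μM; 10–50 ng kinase, substrate and NP-40/BSA per supplementary table, 10 μL at 30 °C for 10 min in low-binding tubes. Reactions spotted on filter, dried, scintillation counted. Mean ± SD of two independent experiments.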

[15] = biological target: Abl (Tyrosine-protein kinase ABL1) (Homo sapiens, UniProt P00519); assay: Inhibition of human recombinant N terminal His6 tagged Abl (27 to end residue) assessed as residual activity at 5 uM using KKGEAIYAADFA-NH2 as a substrate in the presence of NP-40 incubated for 10 mins by scintillation counting analysis relative to control; settings: probe KKGEAIYAADFA-NH2, read-out: Activity; outline: as §2
Abl (Tyrosine-protein kinase ABL1), sequence (P00519 whole entry): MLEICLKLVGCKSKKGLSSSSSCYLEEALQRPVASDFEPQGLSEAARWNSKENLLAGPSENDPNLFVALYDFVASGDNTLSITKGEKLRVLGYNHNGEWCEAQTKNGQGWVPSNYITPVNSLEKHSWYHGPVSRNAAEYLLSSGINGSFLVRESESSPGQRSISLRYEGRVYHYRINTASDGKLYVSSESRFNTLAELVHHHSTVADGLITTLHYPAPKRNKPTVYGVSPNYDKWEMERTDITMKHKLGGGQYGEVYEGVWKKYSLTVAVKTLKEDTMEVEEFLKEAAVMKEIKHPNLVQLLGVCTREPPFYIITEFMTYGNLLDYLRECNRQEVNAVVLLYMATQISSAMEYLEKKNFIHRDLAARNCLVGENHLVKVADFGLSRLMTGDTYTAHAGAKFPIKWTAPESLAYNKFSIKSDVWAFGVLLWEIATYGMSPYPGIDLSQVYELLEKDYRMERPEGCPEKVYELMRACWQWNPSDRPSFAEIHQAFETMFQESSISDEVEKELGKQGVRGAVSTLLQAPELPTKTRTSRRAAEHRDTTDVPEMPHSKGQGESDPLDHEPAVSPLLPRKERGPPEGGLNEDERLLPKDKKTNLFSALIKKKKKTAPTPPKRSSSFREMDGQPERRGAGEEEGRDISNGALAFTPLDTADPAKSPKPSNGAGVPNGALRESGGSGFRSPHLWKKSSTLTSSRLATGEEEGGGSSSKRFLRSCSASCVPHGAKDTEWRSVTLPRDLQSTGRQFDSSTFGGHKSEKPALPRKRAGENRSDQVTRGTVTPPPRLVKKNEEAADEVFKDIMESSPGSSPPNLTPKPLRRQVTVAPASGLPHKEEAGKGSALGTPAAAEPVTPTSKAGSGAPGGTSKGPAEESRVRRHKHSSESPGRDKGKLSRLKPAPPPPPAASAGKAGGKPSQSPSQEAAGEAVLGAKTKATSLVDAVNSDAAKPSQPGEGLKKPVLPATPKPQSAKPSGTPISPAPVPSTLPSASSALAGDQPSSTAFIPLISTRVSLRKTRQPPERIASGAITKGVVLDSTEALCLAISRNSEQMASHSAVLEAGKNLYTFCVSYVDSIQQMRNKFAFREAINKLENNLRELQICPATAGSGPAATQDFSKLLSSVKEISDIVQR

[16] = biological target: Fyn (Tyrosine-protein kinase Fyn) (Homo sapiens, UniProt P06241); assay: Inhibition of human recombinant N terminal His6 tagged full length Fyn assessed as residual activity at 5 uM using […] as a substrate in the presence of NP-40 incubated for 10 mins by scintillation counting analysis relative to control; settings: probe […], read-out: Activity; outline: as §2
Fyn (Tyrosine-protein kinase Fyn), sequence (P06241 whole entry, canonical isoform): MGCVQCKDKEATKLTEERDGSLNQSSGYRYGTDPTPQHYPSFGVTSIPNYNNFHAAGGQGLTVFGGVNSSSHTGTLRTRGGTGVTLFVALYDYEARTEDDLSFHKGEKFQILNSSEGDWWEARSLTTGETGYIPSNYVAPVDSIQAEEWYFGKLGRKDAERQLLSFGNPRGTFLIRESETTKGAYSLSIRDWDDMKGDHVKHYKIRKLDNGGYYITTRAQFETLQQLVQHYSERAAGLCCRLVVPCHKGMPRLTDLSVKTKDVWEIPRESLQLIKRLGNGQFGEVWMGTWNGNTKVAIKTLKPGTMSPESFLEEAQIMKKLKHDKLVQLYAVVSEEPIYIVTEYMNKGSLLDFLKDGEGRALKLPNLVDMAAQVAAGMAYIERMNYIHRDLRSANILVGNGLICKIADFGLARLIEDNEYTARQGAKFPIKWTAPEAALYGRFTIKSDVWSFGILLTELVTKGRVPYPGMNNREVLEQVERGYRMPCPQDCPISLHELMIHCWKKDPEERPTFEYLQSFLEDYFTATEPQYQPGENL

[17] = biological target: PIK3CA (Phosphatidylinositol 4,5-bisphosphate 3-kinase catalytic subunit alpha isoform) (Homo sapiens, UniProt P42336); assay: Inhibition of human full length PIK3CA assessed as residual activity at 5 uM using PI:PS (1:3) as a substrate incubated for 10 mins by scintillation counting analysis relative to control; settings: full length PIK3CA enzyme, probe PI:PS (1:3), read-out: Activity
PIK3CA (Phosphatidylinositol 4,5-bisphosphate 3-kinase catalytic subunit alpha isoform), sequence (P42336 whole entry, canonical isoform): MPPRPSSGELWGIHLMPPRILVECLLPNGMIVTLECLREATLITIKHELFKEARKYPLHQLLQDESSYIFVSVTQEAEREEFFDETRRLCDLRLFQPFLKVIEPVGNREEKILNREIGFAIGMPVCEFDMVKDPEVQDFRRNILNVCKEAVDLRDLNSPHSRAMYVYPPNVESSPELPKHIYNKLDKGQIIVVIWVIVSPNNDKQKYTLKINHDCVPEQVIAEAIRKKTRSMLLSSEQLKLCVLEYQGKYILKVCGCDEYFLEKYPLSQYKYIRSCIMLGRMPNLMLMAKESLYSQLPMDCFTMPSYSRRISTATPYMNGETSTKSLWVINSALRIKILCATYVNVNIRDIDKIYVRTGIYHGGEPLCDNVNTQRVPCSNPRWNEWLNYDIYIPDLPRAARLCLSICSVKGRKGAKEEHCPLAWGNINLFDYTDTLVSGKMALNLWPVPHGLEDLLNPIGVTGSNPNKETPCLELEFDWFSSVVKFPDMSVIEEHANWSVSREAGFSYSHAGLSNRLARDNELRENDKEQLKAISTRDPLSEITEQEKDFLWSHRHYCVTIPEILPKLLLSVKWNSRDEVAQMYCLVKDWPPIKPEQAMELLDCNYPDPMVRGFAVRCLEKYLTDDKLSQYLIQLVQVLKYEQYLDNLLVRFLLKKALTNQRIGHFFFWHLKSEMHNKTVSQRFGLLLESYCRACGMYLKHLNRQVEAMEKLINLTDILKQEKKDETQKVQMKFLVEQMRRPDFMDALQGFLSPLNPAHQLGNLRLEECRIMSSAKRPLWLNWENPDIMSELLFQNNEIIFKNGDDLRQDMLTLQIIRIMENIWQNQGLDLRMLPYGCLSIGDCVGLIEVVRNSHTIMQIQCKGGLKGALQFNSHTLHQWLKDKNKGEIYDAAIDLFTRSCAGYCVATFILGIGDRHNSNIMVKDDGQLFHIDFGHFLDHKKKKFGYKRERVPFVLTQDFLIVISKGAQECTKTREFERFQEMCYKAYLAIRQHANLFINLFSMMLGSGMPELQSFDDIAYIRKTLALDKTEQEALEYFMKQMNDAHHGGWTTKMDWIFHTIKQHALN
Outline: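 Radiometric kinase reaction with 10–50 ng enzyme and compound fixed at 5 μM, 10 μL at 30 °C for 10 min. Reactions spotted on filter and counted by scintillation. Residual activity is the mean ± SD of two independent experiments.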

CDK9/cyclin T1 = CDK9/cyclin T1 (Homo sapiens, UniProt P50750); assay: Inhibition of human full length CDK9/ His-tagged cT1 assessed as residual activity at 5 uM using CDKtide as a substrate in the presence of BSA incubated for 10 mins by scintillation counting analysis relative to control; type: protein-complex assay; settings: full length CDK9/His-tagged cyclin T1 complex, probe CDKtide, read-out: Activity; outline: as §2
CDK9/cyclin T1, sequence (O60563 whole entry): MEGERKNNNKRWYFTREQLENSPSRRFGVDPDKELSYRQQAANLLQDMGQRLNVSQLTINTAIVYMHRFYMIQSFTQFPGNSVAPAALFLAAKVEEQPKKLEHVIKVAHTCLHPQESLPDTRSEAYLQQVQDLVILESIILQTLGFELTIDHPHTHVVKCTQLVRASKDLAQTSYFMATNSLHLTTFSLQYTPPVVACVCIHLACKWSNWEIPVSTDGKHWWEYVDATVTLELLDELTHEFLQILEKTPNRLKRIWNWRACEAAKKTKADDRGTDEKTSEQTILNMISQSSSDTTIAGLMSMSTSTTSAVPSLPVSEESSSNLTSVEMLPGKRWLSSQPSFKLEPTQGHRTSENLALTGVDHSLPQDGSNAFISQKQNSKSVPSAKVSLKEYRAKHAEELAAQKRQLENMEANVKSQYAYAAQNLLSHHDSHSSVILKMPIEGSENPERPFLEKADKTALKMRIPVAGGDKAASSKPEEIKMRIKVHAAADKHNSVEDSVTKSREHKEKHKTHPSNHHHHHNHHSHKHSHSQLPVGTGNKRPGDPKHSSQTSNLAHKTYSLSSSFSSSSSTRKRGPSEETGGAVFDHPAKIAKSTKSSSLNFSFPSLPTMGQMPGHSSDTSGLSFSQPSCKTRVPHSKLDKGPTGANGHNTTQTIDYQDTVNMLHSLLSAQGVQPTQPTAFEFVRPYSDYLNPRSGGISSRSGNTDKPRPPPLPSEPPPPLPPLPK
CDK9/cyclin T1, sequence (P50750 whole entry): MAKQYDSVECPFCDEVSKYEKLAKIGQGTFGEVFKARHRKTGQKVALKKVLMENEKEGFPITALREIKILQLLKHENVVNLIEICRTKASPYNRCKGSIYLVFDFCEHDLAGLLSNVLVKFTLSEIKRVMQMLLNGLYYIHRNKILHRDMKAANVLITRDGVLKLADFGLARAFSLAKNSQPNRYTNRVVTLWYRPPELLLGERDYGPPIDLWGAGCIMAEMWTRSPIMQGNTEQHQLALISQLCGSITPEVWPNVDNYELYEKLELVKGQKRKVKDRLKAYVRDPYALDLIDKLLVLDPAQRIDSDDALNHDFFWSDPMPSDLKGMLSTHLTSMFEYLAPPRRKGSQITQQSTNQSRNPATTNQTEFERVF

Compound `Fc1cccc(NNc2nc(NCCOc3ccccc3)nc3[nH]cnc23)c1` has a selectivity ratio [1] of 3.5, an IC50 (Influenza A virus [2]) of 14.9 µM and a CC50 (A549) of 52.4 µM. For the same compound, the CC50 (Huh-7) was 20 µM, the IC50 (dengue virus type 2) was 3.4 µM and the selectivity ratio at 72 h [3] was 6. The IC50 (Zika virus) was 2.4 µM, the selectivity ratio at 72 h [4] was 8 and the IC50 (West Nile virus) was 1.1 µM. For the same compound, the selectivity ratio at 48 h [5] was 18, the Activity [6] was “Active” and the CC50 (MDCK) was 136 µM. For the same compound, the IC50 (Influenza A virus [7]) was 6.3 µM, the selectivity ratio [8] was greater than 5.3 and the IC50 [9] was greater than 100 µM. For the same compound, the IC50 [10] was 153 µM, the IC50 [11] was 105 µM and the IC50 [12] was “Not Active”. The IC50 [13] was “Not Active”, the activity at 10 min, 5 µM [14] was 84% and the activity at 10 min, 5 µM [15] was 67%. For the same compound, the activity at 10 min, 5 µM [16] was greater than 98%, the activity at 10 min, 5 µM [17] was 77% and the activity at 10 min, 5 µM (CDK9/cyclin T1) was 88%.
